# Experimental data pooled from the literature.
# Target: Wee1-like protein kinase (WEE1, Homo sapiens, UniProt P30291)
SMILES,test,setting,endpoint,result
Cc1nn(C)cc1-c1nc2c(N3CCN(Cc4ccc(Cl)cc4)CC3)c(Cl)cnc2[nH]1,"binding, competition with immobilised ligand",1 µM,remaining binding,96%
Cn1cc(-c2cccc(N3CCc4c(sc5c4CC(C)(C)C5)C3=O)c2CO)cc(Nc2ccncn2)c1=O,"enzyme activity, inhibitor",1 µM,inhibition,-4%
O=c1[nH]c2ccccc2n1C1CCN(Cc2ccc(-c3[nH]c4cc5ncnc5cc4nc3-c3ccccc3)cc2)CC1,cell-free assay,0.5 µM,remaining signal,93.9%
Cn1cc(-c2cc(F)cc(N3CCn4c(cc5c4CCCC5)C3=O)c2CO)cc(Nc2ccc(N3CCN(C4COC4)CC3)cn2)c1=O,"enzyme activity, inhibitor",0.1 µM,inhibition,3%
COc1ncccc1-c1cnn2ccc(N3CCN(C(=O)OC(C)C)CC3)nc12,"binding, competition with immobilised ligand",1 µM,remaining binding,82%
Nc1ncc(-c2nc(N3CCOCC3)nc(N3CCOCC3)n2)c(C(F)F)n1,"binding, competition with immobilised ligand",10 µM,remaining binding,100%
COc1cc(Nc2ncc(F)c(Nc3ccc4c(n3)NC(=O)C(C)(C)O4)n2)cc(OC)c1OC,binding,10 µM,inhibition,81%
CC(C)(C)c1cc(C=C(C#N)C#N)cc(Br)c1O,"enzyme activity, inhibitor",0.5 µM,remaining activity,90.9%
Cn1cncc1[C@@](O)(COc1ccc(C#N)cc1-c1ccc(OC(F)(F)F)cc1)c1ccc(C#N)cc1,"cell-free assay, competition with immobilised ligand",1 µM,remaining binding,100%
